Values joined by “and” are separate entries in the source; they are usually repeats but may differ in a detail not shown here. Equal values may be shown once. Read-outs that look alike come from different tables or passages of the source. Where only a bound is given, the exact number is not on record here.

In data set [1] the test system is DLD-1 cancer cells. Nature of the data set: MTT assay, in vitro antiproliferative activity, DLD-1. The note with it: for TGI (total 100% growth inhibition): DLD-1, MTT, 48 hours of drug exposure; for GI50 / IC50: Homo sapiens, DLD-1, 48 h; for GI50: read-out: GI50 (50% growth inhibition); for IC50: read-out: IC50 (half maximal cytotoxic concentration). It is filed as cell-based, human. The gist of the method:
(§1)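 Cells kept in ATCC-recommended medium with 10% FBS and 1% penicillin/streptomycin at 37°C, 5% CO2, seeded at 8×10^3 cells/well. After 24 h, exposed 48 h to test compound (DMSO stock 15 mM) at seven concentrations across 1–100 μM. Medium renewed, MTT added for 3 h, formazan dissolved in DMSO, absorbance read at 540 nm. […] Triplicate.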
A general note: Tetrazolium dyes change colour on reduction, which living cells bring about.

Data set [2] concerns HT-29 cancer cells. As to the kind of experiment: MTT assay, in vitro antiproliferative activity, HT-29. It is filed as cell-based, human. The conditions noted are these: for TGI (total 100% growth inhibition): HT-29, MTT, 48 hours of drug exposure, unit given; for GI50 / IC50: Homo sapiens, HT-29, 48 h; for GI50: read-out: GI50 (50% growth inhibition); for IC50: read-out: IC50 (half maximal cytotoxic concentration). The essentials:
as §1

The test system of a further data set is LoVo cancer cells. As to the kind of experiment: MTT assay, in vitro antiproliferative activity, LoVo. Format: cell-based. The note with it: Homo sapiens, 48 h; for GI50: read-out: GI50 (50% growth inhibition); for IC50: read-out: IC50 (half maximal cytotoxic concentration). The essentials: as §1
Data set [3] is described as follows: MTT assay, normal lung cells. It is filed as cell-based, human. The conditions noted are these: human, MRC5 normal lung cells. The gist of the method: as §1
The test system of data set [4] is healthy lung (MRC5) cells. As to the kind of experiment: MTT assay, normal lung cells. It is filed as cell-based, human. The note with it: for GI50: Homo sapiens, MRC5, 48 h, read-out: GI50 (50% growth inhibition); for Selectivity: GI50, TGI and IC50 values, MRC5 cells versus cancer cell lines: MRC5 versus DLD-1, HT-29, LoVo. The essentials: as §1
The subject of data set [5] is topIIα phosphorylation (Ser1106). As to the kind of experiment: TopIIα phosphorylation cell-based ELISA, LoVo. The conditions noted are these: for maximum inhibitory effect on topIIα phosphorylation: LoVo cells, at either TGI or IC50 concentrations over 6 or 24 hour treatment; for effect on topIIα phosphorylation: LoVo, 6 hours, KA39 TGI and IC50, KA25 TGI 13.8 μΜ, KA26 TGI 100 μΜ. Further details: species or system human. Background: An ELISA detects its analyte on a solid surface through an enzyme-linked reagent.

For data set [6] the test system is unchanged. Nature of the data set: TopIIα phosphorylation cell-based ELISA, HT-29. Further details: species or system human. The conditions noted are these: HT-29 cells, at either TGI or IC50 concentrations over 6 or 24 hour treatment.
Data set [7] has as its system DLD-1 cancer cells. As to the kind of experiment: Flow cytometric analysis of apoptosis. The conditions noted are these: DLD-1, at IC50 concentration (KA39 9 μM, etoposide 27 μM). It is filed as cell-based, human. (In flow cytometry, cells or beads pass a laser one at a time.)
Data set [8] concerns HT-29 cancer cells. Nature of the data set: Flow cytometric analysis of cell cycle growth arrest. Format: cell-based, human. The essentials:
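HT-29 cells seeded in 6-well plates and grown 24 h at 37°C, 5% CO2. Medium renewed, then cells exposed to test compound for 24 h or 48 h at the stated levels, with untreated and etoposide-treated parallels. Cells trypsinised, washed and lysed in nuclei extraction buffer for 15 min in the dark. DNA stained with PI/RNase solution for 30–60 min in the dark. Flow cytometry, 1×10^4 events per sample, triplicate.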

In another data set the target is topoisomerase II (Homo sapiens, UniProt P11388). As to the kind of experiment: DNA topoisomerase II assay. Format: biochemical.
The mark [9] stands for this setting: HT-29, IC50 concentration (KA39 19.5 μM), 24 hours.
[10] abbreviates: HT-29, TGI concentration (KA39 15.9 μM, etoposide 69 μM), 48 hours.

Sequence of topoisomerase II (P11388 whole entry): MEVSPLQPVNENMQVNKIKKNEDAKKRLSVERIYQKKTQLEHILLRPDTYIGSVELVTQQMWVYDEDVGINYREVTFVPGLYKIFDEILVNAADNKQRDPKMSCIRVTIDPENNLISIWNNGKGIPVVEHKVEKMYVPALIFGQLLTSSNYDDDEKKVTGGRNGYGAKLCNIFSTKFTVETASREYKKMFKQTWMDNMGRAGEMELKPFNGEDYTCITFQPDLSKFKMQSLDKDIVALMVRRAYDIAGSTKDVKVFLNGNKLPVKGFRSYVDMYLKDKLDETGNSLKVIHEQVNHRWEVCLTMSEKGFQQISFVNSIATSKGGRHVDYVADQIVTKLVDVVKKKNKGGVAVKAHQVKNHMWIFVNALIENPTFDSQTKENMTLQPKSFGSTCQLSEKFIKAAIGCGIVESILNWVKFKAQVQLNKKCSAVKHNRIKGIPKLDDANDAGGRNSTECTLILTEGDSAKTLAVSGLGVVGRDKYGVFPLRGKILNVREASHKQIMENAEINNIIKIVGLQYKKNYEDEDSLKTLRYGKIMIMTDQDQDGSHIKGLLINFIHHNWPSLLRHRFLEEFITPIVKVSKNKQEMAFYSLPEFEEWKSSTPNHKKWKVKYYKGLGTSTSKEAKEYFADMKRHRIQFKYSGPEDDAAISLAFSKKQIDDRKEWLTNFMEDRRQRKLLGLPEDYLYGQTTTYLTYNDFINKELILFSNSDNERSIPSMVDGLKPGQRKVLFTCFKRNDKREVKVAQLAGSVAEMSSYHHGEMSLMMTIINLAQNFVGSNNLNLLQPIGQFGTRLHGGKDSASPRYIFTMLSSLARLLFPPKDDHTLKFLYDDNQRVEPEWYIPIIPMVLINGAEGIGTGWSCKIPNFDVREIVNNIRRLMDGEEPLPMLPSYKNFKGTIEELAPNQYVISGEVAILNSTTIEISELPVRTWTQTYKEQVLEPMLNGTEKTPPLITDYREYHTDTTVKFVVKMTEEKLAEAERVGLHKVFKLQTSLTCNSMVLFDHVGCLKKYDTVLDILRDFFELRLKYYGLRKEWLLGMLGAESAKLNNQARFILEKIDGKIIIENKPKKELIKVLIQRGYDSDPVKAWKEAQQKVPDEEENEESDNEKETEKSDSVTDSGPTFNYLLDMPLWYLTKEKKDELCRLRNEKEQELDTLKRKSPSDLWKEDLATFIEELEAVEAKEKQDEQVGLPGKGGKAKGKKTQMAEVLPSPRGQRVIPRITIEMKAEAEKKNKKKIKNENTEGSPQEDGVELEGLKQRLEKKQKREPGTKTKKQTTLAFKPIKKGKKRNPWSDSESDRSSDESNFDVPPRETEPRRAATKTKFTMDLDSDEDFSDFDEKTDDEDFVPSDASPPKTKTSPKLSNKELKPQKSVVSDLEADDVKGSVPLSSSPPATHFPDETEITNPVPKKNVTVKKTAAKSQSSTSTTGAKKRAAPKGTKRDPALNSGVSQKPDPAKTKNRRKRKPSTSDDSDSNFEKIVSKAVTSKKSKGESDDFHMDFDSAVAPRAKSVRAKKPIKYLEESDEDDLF

As to `COc1cc(Cc2nnc3sc(/C=C/c4ccc(Cl)cc4)nn23)c(S(=O)(=O)N(C)C)cc1OC` [KA26, (E)-2-((6-(4-Chlorostyryl)-[1,2,4]Triazolo[3,4-b][1,3,4]Thiadiazol-3-Yl)Methyl)-4,5-Dimethoxy-N,N-Dimethylbenzenesulfonamide], in the data set on DLD-1 cancer cells [1], the “TGI (total 100% growth inhibition)” value was over 100 µM; the GI50 – broadly, the concentration at which growth is held to half of that of the control – worked out at 1200 ± 810 nM; the IC50 is over 100 µM. In addition, in the data set on HT-29 cancer cells [2], the “TGI (total 100% growth inhibition)” value was over 100 µM, the GI50 amounted to 2 ± 0.76 µM and the IC50 was over 100 µM. Moreover, in the data set on LoVo cancer cells, the GI50 came to 15 ± 0.8 µM and the IC50 is over 100 µM. In addition, the IC50 at 48 h in data set [3] is over 100 µM. Also, in data set [4], the GI50 was 30 ± 0.9 µM; the “Selectivity: GI50, TGI and IC50 values, MRC5 cells versus cancer cell lines” value (shortened to “Selectivity: GI50, TGI and IC50 values”) is 3–5 times. Further, in data set [5], the “maximum inhibitory effect on topIIα phosphorylation” value (from here on “maximum inhibitory effect”) is 18% and the “effect on topIIα phosphorylation” value was “did not affect the phosphorylation status of topIIα”. The “maximum inhibitory effect” value in [6] turned out to be 50%.

As to `COc1cc(Cc2nnc3sc(-c4cc([N+](=O)[O-])ccc4[N+](=O)[O-])nn23)c(S(=O)(=O)N(C)C)cc1OC` [KA39, 2-((6-(2,5-Dinitrophenyl)-[1,2,4]Triazolo[3,4-b][1,3,4]Thiadiazol-3-Yl)Methyl)-4,5-Dimethoxy-N,N-Dimethylbenzenesulfonamide], in the data set on DLD-1 cancer cells [1], the “TGI (total 100% growth inhibition)” value was determined as 5 ± 0.76 µM, the GI50 worked out at 3000 ± 520 nM and the IC50 was 9 ± 0.76 µM. Further, in the data set on HT-29 cancer cells [2], the “TGI (total 100% growth inhibition)” value was 15.9 µM and 15.9 ± 0.55 µM; the GI50 was 11.5 ± 0.8 µM; the IC50 came out at 19.5 ± 0.9 µM. In addition, in the data set with LoVo cancer cells, the GI50 stood at 2.2 ± 0.2 µM and the IC50 stood at 10.5 ± 0.15 µM. Further, the IC50 at 48 h in data set [3] came out at 40.5 ± 0.76 µM. In addition, in data set [4], the GI50 was found to be 15 ± 0.36 µM; the “Selectivity: GI50, TGI and IC50 values” value is recorded as 3–5 times. Moreover, in the data set on DLD-1 cancer cells [7] (48 hours), the “early apoptosis (Q4)” value is 17.35% and the “late apoptosis (Q2)” value is 13.12%. In addition, in the data set with DLD-1 cancer cells [7] (72 hours), the “early apoptosis (Q4)” value worked out at 20.68% and the “late apoptosis (Q2)” value is recorded as 20.96%. For the same compound, in the data set on HT-29 cancer cells [8] (setting [9]), the “% of cells in G1 phase” value was 46.64%, the “% of cells in G2/M phase” value is 3.74%, the “% of cells in S phase” value was 21.52% and the “% of cells in SG (SubG1) phase” value was 27.06%. Also, in the data set on HT-29 cancer cells [8] (setting [10]), the “% of cells in G1 phase” value was 40.95%, the “% of cells in G2/M phase” value stood at 9.48%, the “% of cells in S phase” value came out at 14.66% and the “% of cells in SG (SubG1) phase” value is listed as 33.51%. Besides, the “topoisomerase II reaction product on agarose gel” value on topoisomerase II (pHOT1 supercoiled DNA, KA39 0.1, 1.0, 7.5 and 20 μΜ, non-EB gel) is recorded as “induced the formation of supercoiled DNA in all concentrations used”. Further, in data set [5], the “maximum inhibitory effect” value is listed as 60% and the “effect on topIIα phosphorylation” value is “enhanced the phosphorylation status of topIIα”. For the same compound, the “maximum inhibitory effect” value in data set [6] stood at 76%.

With `COc1cc([C@@H]2c3cc4c(cc3[C@@H](O[C@@H]3O[C@@H]5CO[C@@H](C)O[C@H]5[C@H](O)[C@H]3O)[C@H]3COC(=O)[C@H]23)OCO4)cc(OC)c1O` [Etoposide, reference compound], in the data set on DLD-1 cancer cells [1], the “TGI (total 100% growth inhibition)” value was found to be 8 ± 0.5 µM, the concentration for 50% growth inhibition (GI50) was 1800 ± 390 nM and the IC50 worked out at 27 ± 0.28 µM. Moreover, in the data set on HT-29 cancer cells [2], the “TGI (total 100% growth inhibition)” value is 69 ± 0.9 µM, the GI50 was 9.5 ± 0.5 µM and the IC50 was over 100 µM. For the same compound, in the data set on LoVo cancer cells, the 50% growth inhibitory concentration (GI50) came out at 14 ± 0.5 µM and the IC50 was over 100 µM. Also, the IC50 at 48 h in data set [3] was over 100 µM. The GI50 in data set [4] worked out at 25 ± 0.3 µM. In addition, in the data set with DLD-1 cancer cells [7] (48 hours), the “early apoptosis (Q4)” value is listed as 51.12% and the “late apoptosis (Q2)” value turned out to be 18.84%. In the data set with DLD-1 cancer cells [7] (72 hours), the “early apoptosis (Q4)” value is 42.01% and the “late apoptosis (Q2)” value amounted to 30.48%. Further, in the data set with HT-29 cancer cells [8] (setting [9]), the “% of cells in G1 phase” value came to 57.28%, the “% of cells in G2/M phase” value turned out to be 5.99%, the “% of cells in S phase” value turned out to be 16.50% and the “% of cells in SG (SubG1) phase” value is listed as 20.23%. Also, in the data set with HT-29 cancer cells [8] (setting [10]), the “% of cells in G1 phase” value is listed as 26.06%, the “% of cells in G2/M phase” value was found to be 4.37%, the “% of cells in S phase” value turned out to be 13.10% and the “% of cells in SG (SubG1) phase” value is 55.80%. The “topoisomerase II reaction product on agarose gel” value at topoisomerase II is reported as “linear DNA”.

`COc1cc(Cc2nnc3sc(/C=C/c4ccc(F)cc4)nn23)c(S(=O)(=O)N(C)C)cc1OC` [KA25, (E)-2-((6-(4-Fluorostyryl)-[1,2,4]Triazolo[3,4-b][1,3,4]Thiadiazol-3-Yl)Methyl)-4,5-Dimethoxy-N,N-Dimethylbenzenesulfonamide]: in the data set with DLD-1 cancer cells [1], the “TGI (total 100% growth inhibition)” value amounted to 65 ± 0.5 µM, the 50% growth inhibitory concentration (GI50) is 11400 ± 500 nM and the IC50 is over 100 µM. Besides, in the data set on HT-29 cancer cells [2], the “TGI (total 100% growth inhibition)” value was over 100 µM, the GI50 worked out at 1 ± 0.3 µM and the IC50 is over 100 µM. Further, in the data set with LoVo cancer cells, the GI50 was 8 ± 0.76 µM and the IC50 was over 100 µM. Moreover, the IC50 at 48 h in data set [3] is over 100 µM. Further, in [4], the GI50 is 15 ± 0.9 µM; the “Selectivity: GI50, TGI and IC50 values” value is recorded as 3–5 times. Besides, in [5], the “maximum inhibitory effect” value is listed as 47% and the “effect on topIIα phosphorylation” value is “less significant inhibition of topIIα phosphorylation”. Moreover, the “maximum inhibitory effect” value in data set [6] came out at 33%.
